Experimental data from the RNAGym collection of RNA variant scans (doi:10.1126/science.aae0568).
Variants at the floor of the assay were thinned out.

B1: tRNA (parent)
chain: GUUCCGUUGGCGUAAUGGUAACGCGUCUCCCUCCUAAGGAGAAGACUGCGGGUUCGAGUCCCGUACGGAACG

Variants of: B1
Assay: yeast fitness relative to wild type (ratio to wild type); higher = fitter; tRNA-Arg(CCU), competitive growth, 37 C, YPD
In short: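 A pool of Saccharomyces cerevisiae strains, each with a tRNA-Arg(CCU) gene variant at the native genomic locus, was competed in YPD at 37°C for 24 hours across six parallel replicates. The variants had been chemically synthesised at a 3% per-site mutation rate over 69 sites, and gene amplicons before and after competition were read by 100-nucleotide paired-end sequencing. Darwinian fitness relative to wild type rested on changes in genotype frequencies. Genotypes required ≥ 100 starting reads, and estimates < 0.5 were set to 0.5.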

Variant | yeast fitness
GUUCCGUUGGCAUAAUGGUAACGCGUCUCCCUCCUAAGGAGAAGACUGCGGGUUCGAGUCCUGUACGGAUCG | 0.695
GUUCCGUUGGCAUAAUGGUAACGCGUCUCGCUCCUAAGGAGAAGACUGCGGGUUCGAGUCCCGUUCGGAACG | ≤ 0.5
GUUCCGUUGGCAUAAUGGUAACGCGUGUCCCUCCUUAGGAGAAGACUGCGGGUUCGAGUCCCGUUCGGAACG | ≤ 0.5
GUUCCGUUGGCAUAAUGGUAACGAGUCUCCCUCCUUAGGAGAAGACUGCGCGUUUGAGUCCCGUACGGCUCG | 0.532
GUUCCGUUGGCAUAAUGGUAACGCGUAUUCCUCCUGAGGAGAAGACUGCGGGUUCGAGUCCCGUACGGAACG | ≤ 0.5
GUUCCGUUGGCAUAAUGGUAACGCGUCUACCUCCUAAGGAGUAGUCUGCGGGUUCGAGUCGCGUACGGAACG | ≤ 0.5
GUUCCGUUGGCAUAAUGGUACCGCGUCUCCCUCCUAAGGAGAAGACUGCGGGUUCGAGUCCCGUACGGAUCG | 0.563
GUUCCGUUGGCAUAAUGGUAACGCGUCUCCCUCCUAAGGAGAUGACUGCGGGUUCGACUCCCGUACGGAACG | 0.632
GUUCCGUUGGCAUAAUGGUAACGAGUCUCCCUCCUUAGGAGAAGACUGCGGGUUCGAGUCUCGUACGGAACG | 0.618
GUUCCGUUGGCAUAAUGGUAACGCGUCUCGCUCCUAAGGAGAAGAGUGCGGGUUCGAGUCCCGUACGGAACG | ≤ 0.5
GUUCCGUUGGCAUAAUGGUAACGCGUCUCCCUCCUGAGGAGAAGACGGCGGGUUCGAGUCCCAUUCGGAACG | ≤ 0.5
GUUCCGUUGGCAUAAUGGUAACGCGUCUCCCUUCUAAGGAGAAGACUGCGGGUUCGAGUCCCGUACGGAACG | 0.839
GUUCCGUUGGCAUAAUGGUAACGCGUAUUCCUCCUAAGGAGAAGACUGCGGGUUCGAGUCCCGUACGGAACG | 0.981
GUUCCGUUGGCAUAAUGGUAACGCGUUUCCCUCCUAAGGAGUAGACUGCGGGUUCGAGUCCUGUACGGAACG | ≤ 0.5
GUUCCGUUGGCAUAAUGGUAACGUGUAUCCCUCCUAAGGAGAAGACUGCGGGUUCGAGUCCCGUACGGAUCG | ≤ 0.5
GUUCCGUUGGCAUAAUGGUAACGCGUCUCCCUCCUAAGGAGAAGACUGCGGGUUCGAGUACCGUACGGAGCG | ≤ 0.5
GUUCCGUUGGCAUAAUGGUAACGCGUCUCCCUCCUAAGGAGAAGACUGCGGGUUCGAGUCGCGUACGGAACG | 0.605
GUUCCGUUGGCAUAAUGGUAACGGGUCUCCCUCCUAAGGCGGCGAUUGCGGGUUCGAGUCCCGUACGCUACG | ≤ 0.5
GUUCCGUUGGCAUAAUGGUAACGCGUGUCCCUCUUAAGGAGACGACUGCGGGUUCGUAUCCGGUACGGAACG | ≤ 0.5
GUUCCGUUGGCAUAAUGGUAACGCGUCUCCCUCCUAAGGAGAAGACUGCGGGUUUGAGUCCCGUACGGAACG | 0.908
GUUCCGUUGGCAUAAUGGUAAAGCGUCUCCCUCCUGGGGAGAAGACUGCGGGUUCGUGUCCCGUACGGAACG | ≤ 0.5
GUUCCGUUGGCAUAAUGGUAAAGCGUCUCCCUCCUGGGGAGAAGACUGCGGGUUCGAGUCCCGUACGGAACG | ≤ 0.5
GUUCCGUUGGCAUAAUGGUAACGCGUCUCCCUCCUAAGGAGAUGCCUGCGGGUUCGAGUCCCGUACCGAACG | 0.542
GUUCCGUUGGCAUAAUGGUAGCGCGUCUCCCUCCUAAGGAGAAGAAUGCGGGUUCGAGUCCCGUACGGAACG | 0.936
GUUCCGUUGGCAUAAUGGUAACGCGUAUCGCUCCUAAGGAGAAGACUGCGGGUUCGAGUCCCGUACGGAACG | 0.626

Variant | yeast fitness
GUUCCGUUGGCAUAAUGGUAACGCGUUUCCCUCCUAAGGAGAAGACUGUGGGUUCGAGUCCCGUACGGAACG | 0.611
GUUCCGUUGGCAUAAUGGUAACGCGUCUCCCUCCUAAGGAGAAGACUGCGGGUUCGCGUCCCGUAGGGAACG | ≤ 0.5
GUUCCGUUGGCAUAAUGGUAGCGCGUCUCCCUCCUAAGGAGAAGACUACGGGUUCGAGUCCCGUUCGGAACG | 0.534
GUUCCGUUGGCAUAAUGGUAACGGGUCUCCCUCCUAAGGAGAAGACAGGGGGUUCGAGUCCCGUACGGCACG | ≤ 0.5
GUUCCGUUGGCAUAAUGGUAACGAGUCUCCCUCCUUAGGAGAAGACUGCGGGUUCGAGUCCCGUACGGCACG | 0.599
GUUCCGUUGGCAUAAUGGUAACGAGUCUCCCUCCUAAGGAGAAGGCUGCAGGUUCGAGUCCCGUACGGAACG | ≤ 0.5
GUUCCGUUGGCAUAAUGGUAACGCGUCUCCCUCCUCCGGAGAAGACUGCGGGGUCGAGUCCCGUACGGACCG | ≤ 0.5
GUUCCGUUGGCAUAAUGGUAACGCGUAUCCCUCCUAAGGAGAAGACUGCGGGUUCGAGUCCCGUACCGAACG | 0.548
GUUCCGUUGGCAUAAUGGUAACGCGUCUCCCUCCUAAGGAGAAGACUGUGGGUUCGAGUCCCGUCCGGAACG | 0.676
GUUCCGUUGGCAUAAUGGUAAGGCGUCUGUCUCCUUAGGAGAAGACCGCGGGUUCGAGUCCCGUACGGAACG | 0.571
GUUCCGUUGGCAUAAUGGUAACGCGUCUCCCUCCUAAGGAGAAGACUGCGGGUUCGUGUCCCGUACGGAACG | 0.668
GUUCCGUUGGCAUAAUGGUAACGCGUCUCCCUCCUAAGGAGAAGACUGCGGGUUCGGGUCCCGUACGGAACG | 0.909
GUUCCGUUGGCAUAAUGGUAACGCGUCUCCCUCGUAGAGAGAAGACUGCAGGUUCGAGUCCCGUACGGAACG | ≤ 0.5
GUUCCGUUGGCAUAAUGGUAACGCGUCUCUCUCCUAAGGAGAAGCCUGCGGGUUCGAGUGCCGUACGGAACG | ≤ 0.5
GUUCCGUUGGCAUAAUGGUAACGCGUCUCCCUCCUAAGGAGAGGACUGCGGGUUCGAGUCCCGUACGGUACG | 0.803
GUUCCGUUGGCAUAAUGGUAACGAGUCUCCCUCCUUAGGAGAAGACUGCGGGUUCGAGUCCCGUUCGGAACG | ≤ 0.5
GUUCCGUUGGCAUAAUGGUAACGUGUCUCCCUCCUAAGGAGAAGACUGCGGGUUCGAGUCACGUACAGAACG | ≤ 0.5
GUUCCGUUGGCAUAAUGGUAACGCGUCUGCCUCCGAAGGAGAAGACUGCGGGUUCGAGUCUCGUACGGAACG | ≤ 0.5
GUUCCGUUGGCAUAAUGGUGACGCGUCUCCCUCCUAAGGAGAAGACUGCGGGUUCGAGUCCCAUACGGAACG | ≤ 0.5
GUUCCGUUGGCAUAAUGGUAACGGGUCUCCCUCCUAAGGAGAAGACUGCGGGUUCGAGUCCCGUACGAAACG | ≤ 0.5
GUUCCGUUGGCAUAAUGGUAACGCGUCUCGCUCCUAAGGAGAAGACUGCGGGUUCGAGUCCCGUACGGAACG | 0.689
GUUCCGUUGGCAUAAUGACAACGCGUCUCCCUCCUAAGGAGAAGACUGCGGGUUUGCCUCCCAUACGGAACG | ≤ 0.5
GUUCCGUUGGCAUAAUGGUAACGCGUCUCCCUCCUAAGGAGAAGACUGUGGGUUCGAGUCCCGUACGGAACG | 0.93
GUUCCGUUGGCAUAAUGGUAACACGUCGCCCUCCUAAGGAGAAGACUGUGGGUUCCAGUCCCGUUCGGAACG | 0.526
GUUCCGUUGGCAUAAUGGUAACGAGACUCCAUCCUAAGGAGAAGACUGCGGGUUCGAGUCCCGUACAGAACG | ≤ 0.5

Variant | yeast fitness
GUUCCGUUGGCAUAAUGGUAACGCGUCUCCCUCCUAAGGAGAAGCCUGGGGGUUCGAGUCCCGUACGGAACG | 0.619
GUUCCGUUGGCAUAAUAGUAACGCGGCUCCCUACUAUGGAGAAGUCUGCGGGUUCGAGUCCCGUACGGAACG | ≤ 0.5
GUUCCGUUGGCAUAAUGGUUACGCGUCUCCCACCUAAGGAGAAGACUGGGGGUUCGAGUCCCAUUCGGAACG | 0.535
GUUCCGUUGGCAUAAUGGUAAAGCGUCUUCCUCCUAAGGAGAAGACUGCGGGUUCGAGUCCCGUACGGUACG | ≤ 0.5
GUUCCGUUGGCAUAAUGGUAACGCGUCUCCCUUCUCAGGAGAAGACUGCGGGUUCGAGUCCUGUACGGAACG | 0.553
GUUCCGUUGGCAUAAUGGUUACGCGUCUCCCUCCUAAGGAGAAGACUGCGGGUUCGAGUCCUGUGCGGAACG | ≤ 0.5
GUUCCGUUGGCAUAAUGCUAACGCGUCUUCCUCCUAAGGAGAAGACUGCGGGUUCGCGUCCCGUCCGGAACG | ≤ 0.5
GUUCCGUUGGCAUAAUGGUACCGCGUCUCCCUCCUAAGGAGAAGACUGCGGGUUCGAGACCCGUACAGAACG | ≤ 0.5
GUUCCGUUGGCAUAAUGGUAACGCGUUUCCCUCCUAAGGAGAAGACUGCGGGUUCGAGUCCCGUACAGAACG | 0.571
GUUCCGUUGGCAUAAUGGUAACGCGUCUCCCUCCUAAGGAGAUGCCUGUGGGUUCGAGUCCCGUACCGAACG | ≤ 0.5
GUUCCGUUGGCAUAAUGGUAUCGCGUCUCCCUCCUAAGGAGAAGACUGCGGGUUCGAGUCCCGUACGGAACG | 0.729
GUUCCGUUGGCAUAAUGGUGACGUGUAUCCCUCCUAAGGAGAAGACUGCGGGUUCGAGUCCCGUACGGAUCG | ≤ 0.5
GUUCCGUUGGCAUAAUGGUAACGCGUCUCCCUCCUAAGGUGAAGACUGCGGCUUCGAGUGCCGUACGGAACG | ≤ 0.5
GUUCCGUUGGCAUAAUGCUAACGCGUCUCCCUCCUAAGGAGUAGACUGCGGGUUCGAGUCCCGUACGGAGCG | 0.598
GUUCCGUUGGCAUAAUGGUAACGCGUCUCCCUCCUAAGGAGAAGAAAGCGGGUUCGAGUCCCGUACGGAACG | 0.75
GUUCCGUUGGCAUAAUGGUAACGCGUCUCCCUCCUAAGGAGAAGAGUGCGGGUUCGAGUCCCGUACGGAACG | 1
GUUCCGUUGGCAUAAUGGUAACACGUGUCGCUCCUAAGGAGAAGACUGCGGGUUCGAGUCCCGUACGGAACG | ≤ 0.5
GUUCCGUUGGCAUAAUGGUAACGCGUCUCCCUCCUAAGGAGAAGACUGCGGGUUCGAGUACCGUACGGAACG | 0.579
GUUCCGUUGGCAUAAUGGUAACGCGUCUCCCUCCUAAGGAGAAGACUGCGGGUUCGAGUUCCGUACGGAACG | 0.777
GUUCCGUUGGCAUAAUGGUAACGCGUCUCCCUCCUAAGGAGAAGAUUGCGAGUUCGAGUCCCGUAUGGAACG | 0.615
GUUCCGUUGGCAUAAUGGUAACGCGUUUCGCUCCUAAGGAGAAGACUGCGGGUUCGAGUCCCGUACGUAACG | ≤ 0.5
GUUCCGUUGGCAUAAUGGUAACGCGUCUCCCUCCUUAGGAGAAGACUGCGGGUCCGAGUCCCGUACGGAACG | 0.54
GUUCCGUUGGCAUAAUGGUAACGCGUCUCCCUGCUCAGGAGAAAACUGCGGGUUCGAGUCCCGUACGGAACG | ≤ 0.5
GUUCCGUUGGCAUAAUGGUAACGCGUCUCCCUCCUAAGGAGAAGACUGCGGGUUCGGGUCCCGUACGGCACG | ≤ 0.5
GUUCCGUUGGCAUAAUGGUAACGCGUCUCCCUUCUAAGGAGAAGACUGCGGGUUCGAGUCCCAUACGGAACG | ≤ 0.5
